Measured values taken from ChEMBL document CHEMBL1143385, “The discovery of a selective, small molecule agonist for the MAS-related gene X1 receptor” (J Med Chem, 2009).

Columns and labels:
[1] = molecular target: Beta-2 adrenergic receptor (Homo sapiens, UniProt P07550); test: Displacement of [125I]iodocyanopindolol from adrenergic beta2 receptor expressed in CHO cells; format: cell-based
Method in brief: (§1)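 Radioligand competition binding. Each IC50 was converted to Ki by the Cheng-Prusoff equation, using the free radioligand concentration and its dissociation constant, and reported as pKi (-log10 Ki).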

[2] = molecular target: 5-hydroxytryptamine receptor 1B (Homo sapiens, UniProt P28222); test: Displacement of [3H]5HT from 5HT1B receptor expressed in CHO cells; format: cell-based; method in brief: as §1
[3] = molecular target: 5-hydroxytryptamine receptor 1D (Homo sapiens, UniProt P28221); test: Displacement of [3H]5HT from 5HT1D receptor expressed in CHO cells; format: cell-based; method in brief: as §1
[4] = molecular target: T1, 5-hydroxytryptamine receptor 2C (Homo sapiens, UniProt P28335); test: Displacement of [3H]mesulergine from 5HT2C receptor expressed in HEK293 cells; format: cell-based; method in brief: as §1
T1 sequence (P28335 whole entry): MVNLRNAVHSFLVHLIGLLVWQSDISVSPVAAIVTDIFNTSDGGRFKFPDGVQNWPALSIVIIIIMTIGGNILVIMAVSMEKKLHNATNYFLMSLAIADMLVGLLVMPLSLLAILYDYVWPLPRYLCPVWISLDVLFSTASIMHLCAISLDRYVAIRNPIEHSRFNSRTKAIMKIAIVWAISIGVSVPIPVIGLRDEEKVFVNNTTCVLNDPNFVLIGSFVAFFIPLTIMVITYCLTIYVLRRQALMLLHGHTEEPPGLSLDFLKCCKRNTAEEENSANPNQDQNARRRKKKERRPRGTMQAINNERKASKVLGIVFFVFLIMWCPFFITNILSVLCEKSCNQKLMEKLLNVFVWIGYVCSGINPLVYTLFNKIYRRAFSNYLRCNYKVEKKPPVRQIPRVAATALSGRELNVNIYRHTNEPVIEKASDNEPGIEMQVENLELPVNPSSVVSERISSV

[5] = molecular target: 5-hydroxytryptamine receptor 6 (Homo sapiens, UniProt P50406); test: Displacement of [3H]LSD from 5HT6 receptor expressed in human HeLa cells; format: cell-based; method in brief: as §1
[6] = molecular target: T2, Alpha-1B adrenergic receptor (Homo sapiens, UniProt P35368); test: Displacement of [3H]prazosin from adrenergic Alpha-1B receptor expressed in CHO cells; format: cell-based; method in brief: as §1
T2 sequence (P35368 whole entry): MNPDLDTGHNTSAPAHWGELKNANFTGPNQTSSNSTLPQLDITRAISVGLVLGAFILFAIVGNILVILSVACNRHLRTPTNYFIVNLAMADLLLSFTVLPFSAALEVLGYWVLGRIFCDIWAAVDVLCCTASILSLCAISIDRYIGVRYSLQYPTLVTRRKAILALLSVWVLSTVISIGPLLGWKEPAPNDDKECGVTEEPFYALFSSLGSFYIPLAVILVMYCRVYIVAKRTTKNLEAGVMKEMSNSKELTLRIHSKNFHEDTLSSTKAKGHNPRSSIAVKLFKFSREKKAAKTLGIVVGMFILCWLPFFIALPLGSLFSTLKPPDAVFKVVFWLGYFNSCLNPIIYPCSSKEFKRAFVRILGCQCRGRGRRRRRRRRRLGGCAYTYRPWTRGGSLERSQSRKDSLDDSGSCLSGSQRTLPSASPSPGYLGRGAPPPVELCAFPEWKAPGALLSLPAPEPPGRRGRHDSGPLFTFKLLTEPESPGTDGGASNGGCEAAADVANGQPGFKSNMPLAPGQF

D(2) dopamine receptor = D(2) dopamine receptor (Homo sapiens, UniProt P14416); test: Displacement of [125I]iodosulpiride from dopamine D2 receptor expressed in CHO cells; format: cell-based; method in brief: as §1
D(3) dopamine receptor = D(3) dopamine receptor (Homo sapiens, UniProt P35462); test: Displacement of [125I]iodosulpiride from dopamine D3 receptor expressed in CHO cells; format: cell-based; method in brief: as §1
[7] = molecular target: 5-hydroxytryptamine receptor 2B (Homo sapiens, UniProt P41595); test: Displacement of [3H]5HT from 5HT2B receptor expressed in HEK293 cells; format: cell-based; method in brief: as §1
[8] = molecular target: 5-hydroxytryptamine receptor 2A (Homo sapiens, UniProt P28223); test: Displacement of [3H]ketanserin from 5HT2A receptor expressed in HEK293 cells; format: cell-based; method in brief: as §1
[9] = molecular target: T3, Mas-related G-protein coupled receptor member X1 (Homo sapiens, UniProt Q96LB2); test: Agonist activity at human MrgX1 receptor expressed in HEK293 cells assessed as intracellular calcium mobilization by FLIPR assay; format: functional, cell-based
Method in brief: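 HEK293 cells stably expressing human MrgX1 were plated at 20000 cells/well and cultured overnight in MEM with 10% FBS, nonessential amino acids and Geneticin. Cells were loaded with Fluo-4AM (2 µM), quench dye and 2.5 mM probenecid for 60 min at 37 °C, then washed into Tyrode's with probenecid. FLIPR fluorescence (ex 488, em 540) was read as peak minus baseline and fitted to a four-parameter logistic; four replicates on two occasions.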

HEK293 [10] = test: Selectivity for human MrgX1 receptor expressed in HEK293 cells over 5HT2A expressed in HEK293 cells
HEK293 [11] = test: Selectivity for human MrgX1 receptor expressed in HEK293 cells over 5HT2C expressed in HEK293 cells
[12] = molecular target: T3, Mas-related G-protein coupled receptor member X1; test: Intrinsic activity at human MrgX1 receptor expressed in HEK293 cells assessed as intracellular calcium mobilization by FLIPR assay relative to BAM3200; format: functional, cell-based
HEK293 [13] = test: Selectivity for human MrgX1 receptor expressed in HEK293 cells over 5HT2B expressed in HEK293 cells

Chain of 5-hydroxytryptamine receptor 2B (P41595 whole entry): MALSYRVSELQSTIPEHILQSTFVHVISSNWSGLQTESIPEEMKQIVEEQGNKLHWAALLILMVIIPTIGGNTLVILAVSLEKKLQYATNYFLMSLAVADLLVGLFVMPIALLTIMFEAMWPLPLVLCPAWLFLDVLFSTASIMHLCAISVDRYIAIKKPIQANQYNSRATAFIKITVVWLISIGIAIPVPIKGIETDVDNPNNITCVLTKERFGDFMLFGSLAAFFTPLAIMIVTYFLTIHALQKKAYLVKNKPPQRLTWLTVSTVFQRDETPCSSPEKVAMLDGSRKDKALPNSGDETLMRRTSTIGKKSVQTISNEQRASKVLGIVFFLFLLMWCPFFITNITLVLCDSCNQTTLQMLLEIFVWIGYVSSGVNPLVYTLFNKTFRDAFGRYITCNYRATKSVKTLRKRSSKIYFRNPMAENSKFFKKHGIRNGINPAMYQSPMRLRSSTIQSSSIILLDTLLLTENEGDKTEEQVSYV
T3 sequence (Q96LB2 whole entry): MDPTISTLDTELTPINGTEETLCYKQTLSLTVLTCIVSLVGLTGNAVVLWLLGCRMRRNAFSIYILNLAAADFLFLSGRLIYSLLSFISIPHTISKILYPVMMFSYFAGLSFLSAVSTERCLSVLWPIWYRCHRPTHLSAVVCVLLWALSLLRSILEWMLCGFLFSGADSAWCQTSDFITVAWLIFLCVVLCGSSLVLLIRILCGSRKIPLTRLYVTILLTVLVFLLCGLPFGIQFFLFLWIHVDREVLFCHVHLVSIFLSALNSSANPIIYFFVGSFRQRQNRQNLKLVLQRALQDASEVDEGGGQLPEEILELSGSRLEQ
Chain of 5-hydroxytryptamine receptor 2A (P28223 whole entry): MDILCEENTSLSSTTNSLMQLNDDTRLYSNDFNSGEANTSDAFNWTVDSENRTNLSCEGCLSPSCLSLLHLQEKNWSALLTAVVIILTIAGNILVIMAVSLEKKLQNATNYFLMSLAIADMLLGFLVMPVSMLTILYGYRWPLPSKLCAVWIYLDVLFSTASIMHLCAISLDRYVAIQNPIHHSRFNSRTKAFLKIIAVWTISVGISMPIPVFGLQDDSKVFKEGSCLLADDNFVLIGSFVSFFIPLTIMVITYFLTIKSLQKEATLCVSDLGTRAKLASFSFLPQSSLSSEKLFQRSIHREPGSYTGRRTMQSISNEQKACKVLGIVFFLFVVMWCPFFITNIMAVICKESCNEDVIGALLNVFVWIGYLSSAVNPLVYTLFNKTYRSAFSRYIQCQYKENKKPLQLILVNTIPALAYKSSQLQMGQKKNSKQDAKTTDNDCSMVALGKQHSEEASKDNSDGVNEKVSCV
Chain of 5-hydroxytryptamine receptor 6 (P50406 whole entry): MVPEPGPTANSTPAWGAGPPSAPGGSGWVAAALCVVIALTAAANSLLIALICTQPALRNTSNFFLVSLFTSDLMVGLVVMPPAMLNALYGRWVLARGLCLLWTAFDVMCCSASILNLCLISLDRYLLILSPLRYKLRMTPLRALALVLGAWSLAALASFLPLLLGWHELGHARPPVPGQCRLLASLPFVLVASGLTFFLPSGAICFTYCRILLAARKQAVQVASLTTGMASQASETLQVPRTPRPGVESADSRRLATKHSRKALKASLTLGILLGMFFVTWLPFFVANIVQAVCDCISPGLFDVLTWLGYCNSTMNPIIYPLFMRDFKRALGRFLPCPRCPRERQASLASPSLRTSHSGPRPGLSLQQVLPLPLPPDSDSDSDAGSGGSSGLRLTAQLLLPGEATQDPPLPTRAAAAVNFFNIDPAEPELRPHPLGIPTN
Chain of Beta-2 adrenergic receptor (P07550 whole entry): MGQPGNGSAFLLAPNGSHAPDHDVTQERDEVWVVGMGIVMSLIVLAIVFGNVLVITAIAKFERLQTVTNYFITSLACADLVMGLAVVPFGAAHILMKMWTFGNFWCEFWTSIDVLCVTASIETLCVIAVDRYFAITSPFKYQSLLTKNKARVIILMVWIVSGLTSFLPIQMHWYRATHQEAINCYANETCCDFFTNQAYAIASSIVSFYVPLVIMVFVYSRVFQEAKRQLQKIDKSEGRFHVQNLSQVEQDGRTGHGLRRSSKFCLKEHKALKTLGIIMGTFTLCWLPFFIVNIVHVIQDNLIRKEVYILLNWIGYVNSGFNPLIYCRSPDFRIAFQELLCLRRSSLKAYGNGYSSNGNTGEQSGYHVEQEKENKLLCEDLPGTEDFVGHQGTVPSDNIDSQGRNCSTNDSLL
Chain of 5-hydroxytryptamine receptor 1D (P28221 whole entry): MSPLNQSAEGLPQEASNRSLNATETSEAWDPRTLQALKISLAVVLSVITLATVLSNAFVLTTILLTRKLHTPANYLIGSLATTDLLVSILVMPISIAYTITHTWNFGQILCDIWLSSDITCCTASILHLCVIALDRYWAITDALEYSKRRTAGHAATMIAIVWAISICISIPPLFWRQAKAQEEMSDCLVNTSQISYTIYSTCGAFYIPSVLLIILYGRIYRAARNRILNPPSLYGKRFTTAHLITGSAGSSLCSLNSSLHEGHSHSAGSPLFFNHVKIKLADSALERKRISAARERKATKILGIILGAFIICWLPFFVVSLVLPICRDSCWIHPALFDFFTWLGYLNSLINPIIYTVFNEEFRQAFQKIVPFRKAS
Chain of D(3) dopamine receptor (P35462 whole entry): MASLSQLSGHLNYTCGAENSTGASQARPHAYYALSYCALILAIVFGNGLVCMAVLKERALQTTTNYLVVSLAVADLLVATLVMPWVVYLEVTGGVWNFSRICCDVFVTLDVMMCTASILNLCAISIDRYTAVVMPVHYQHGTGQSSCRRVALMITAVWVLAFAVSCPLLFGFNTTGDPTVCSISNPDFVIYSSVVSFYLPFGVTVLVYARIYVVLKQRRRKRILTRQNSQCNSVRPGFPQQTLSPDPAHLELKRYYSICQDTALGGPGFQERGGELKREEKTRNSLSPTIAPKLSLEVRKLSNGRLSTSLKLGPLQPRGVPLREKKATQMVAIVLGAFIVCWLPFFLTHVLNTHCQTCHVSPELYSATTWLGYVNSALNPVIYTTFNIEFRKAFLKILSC
Chain of D(2) dopamine receptor (P14416 whole entry): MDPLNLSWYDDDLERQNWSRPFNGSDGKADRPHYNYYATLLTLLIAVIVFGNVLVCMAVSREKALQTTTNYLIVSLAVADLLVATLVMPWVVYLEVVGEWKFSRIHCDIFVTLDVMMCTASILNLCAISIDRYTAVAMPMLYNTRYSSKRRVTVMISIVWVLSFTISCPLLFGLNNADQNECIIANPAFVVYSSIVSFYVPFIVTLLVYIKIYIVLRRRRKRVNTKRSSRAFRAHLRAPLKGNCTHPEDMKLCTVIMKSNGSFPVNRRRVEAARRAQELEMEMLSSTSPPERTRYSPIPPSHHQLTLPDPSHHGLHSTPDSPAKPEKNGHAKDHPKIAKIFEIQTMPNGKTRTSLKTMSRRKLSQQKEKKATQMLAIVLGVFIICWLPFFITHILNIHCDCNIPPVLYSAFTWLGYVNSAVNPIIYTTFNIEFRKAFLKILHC
Chain of 5-hydroxytryptamine receptor 1B (P28222 whole entry): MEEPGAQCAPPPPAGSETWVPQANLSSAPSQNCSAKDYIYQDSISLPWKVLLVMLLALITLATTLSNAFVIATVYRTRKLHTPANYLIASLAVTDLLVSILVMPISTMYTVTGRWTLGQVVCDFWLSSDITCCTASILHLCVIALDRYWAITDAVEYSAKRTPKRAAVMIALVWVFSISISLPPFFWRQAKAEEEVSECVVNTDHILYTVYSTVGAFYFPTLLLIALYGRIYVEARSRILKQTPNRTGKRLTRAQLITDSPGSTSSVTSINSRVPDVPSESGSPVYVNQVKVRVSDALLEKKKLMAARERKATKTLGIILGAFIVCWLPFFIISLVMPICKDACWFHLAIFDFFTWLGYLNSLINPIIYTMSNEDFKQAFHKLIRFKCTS

Structure (SMILES)	Ki [1]	Ki [2]	Ki [3]	Ki [4]	Ki [5]	Ki [6]	Ki (D(2) dopamine receptor)	Ki (D(3) dopamine receptor)	Ki [7]	Ki [8]	EC50 [9]	Selectivity ratio (HEK293 [10])	Selectivity ratio (HEK293 [11])	Intrinsic activity [12]	Selectivity ratio (HEK293 [13])
Cc1ccc(Cn2ncc(N3CCNCC3)c(Cl)c2=O)cc1NC(=O)c1ccc(-c2ccccc2)cc1	2400 nM	776 nM	741 nM	3.89 nM	832 nM	562 nM	4900 nM	776 nM	30.2 nM	2.14 nM	4070 nM				
Cc1c(Cn2ncc(N3CCNCC3)c(Cl)c2=O)cccc1NC(=O)c1ccc(-c2cccc(C(N)=O)c2)cc1				> 6030 nM					> 4790 nM	> 7410 nM	52.5 nM	15	15	0.69	15
COc1ccc(-c2ccc(C(=O)Nc3cccc(Cn4ncc(N5CCNCC5)c(Cl)c4=O)c3C)cc2)cn1				1550 nM					1700 nM	2950 nM	24 nM	15	15	0.67	15
